# Sampled rows, rich in hits. Any-hit rate of the full collection: about 2.1%.
# APJ agonist = agonists of human apelin receptor APJ, primary screen, CHO-K1 cells, PathHunter beta-arrestin, luminescence; P35414; activation, % at 20 µM; 0% DMSO wells, 100% apelin; 0.11% of 330,000 active; AID 2520, 2010;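 active = activation more than six SD over the plate average, tested at 20 µM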;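 note: 0% = DMSO alone and 100% = apelin-13 at 10 nM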
# Target sequence (P35414 whole entry, looked up): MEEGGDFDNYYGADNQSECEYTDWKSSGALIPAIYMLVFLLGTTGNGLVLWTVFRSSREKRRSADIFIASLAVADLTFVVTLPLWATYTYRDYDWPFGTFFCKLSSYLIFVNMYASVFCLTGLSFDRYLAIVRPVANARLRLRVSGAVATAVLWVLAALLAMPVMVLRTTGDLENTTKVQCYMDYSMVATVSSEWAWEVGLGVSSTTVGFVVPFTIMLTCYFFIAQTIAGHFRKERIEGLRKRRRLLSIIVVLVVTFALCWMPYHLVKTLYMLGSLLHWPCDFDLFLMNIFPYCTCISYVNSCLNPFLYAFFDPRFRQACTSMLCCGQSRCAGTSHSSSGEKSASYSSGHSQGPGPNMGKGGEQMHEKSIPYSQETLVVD
#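 system = engineered CHO-K1 APJ arrestin reporter cells | input = 1000 cells per well | timing = overnight seeding, 90 min compound at 25 °C, 1 h detection | measured by = enzyme-fragment complementation luminescence | read-out = beta-arrestin recruitment to APJ as agonist activity, luminescent signal | control set = negative DMSO alone, positive Apelin-13 at 10 nM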
# EBI2 block = EBI2 receptor antagonists, beta-arrestin recruitment, primary screen, cell-based, luminescence, 7a,25-OHC stimulation, uHTS; G-protein coupled receptor 183 (Homo sapiens), P32249; AID 651636, 2012; inhibition, % at 5 µM; 7a,25-OHC stimulated; 0.81% of 360,000 active; in the data active = inhibition above about 38%;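 note: enzyme fragment complementation signal reports receptor beta-arrestin coupling in cells; 0% = agonist plus DMSO wells and 100% = wells without agonist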
# CXCR6 block = CXCR6 receptor inhibitors, primary screen, cell-based, beta-arrestin, luminescence, CHO-K1 PathHunter, 1536-well. inhibition, % at 20 µM. 0.36% of 360,000 active. C-X-C chemokine receptor type 6 (Homo sapiens), O00574. AID 602244, 2012; in the data active = inhibition above about 34%, passing the limit was not always enough;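 note: antagonist mode with CXCL16 agonist at 10 nM final; 0% = 10 nM CXCL16 with DMSO and 100% = unstimulated wells without agonist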
# HTR2A ag = mouse Htr2a agonists via beta-arrestin recruitment, primary screen, cell-based, luminescence; CHO-K1 mHTR2A beta-arrestin complementation; percent of 30 µM serotonin response; activation, % at 7.6 µM; 0.66% of 360,000 active; AID 624169, 2012;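 active = activation above a run cutoff, the mean activation of all tested compounds plus 3 SD, cut at about 14% in these data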;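 note: 0% = plate median of compound wells and 100% = 30 µM serotonin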
# APJ antag = antagonists of human apelin receptor APJ, primary screen, CHO-K1 cells, beta-arrestin complementation, luminescence; P35414; inhibition, % at 20 µM; 0.32% of 330,000 active; AID 2521, 2010;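 active = inhibition above about 40% at 20 µM, limit read from the data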;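 note: cells challenged with 10 nM apelin-13 agonist together with compound; plate controls were apelin-13 plus DMSO wells for no effect and DMSO wells lacking apelin-13 for full effect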
# CCR6 antagonist = CCR6 receptor antagonists, primary screen, cell-based, CHO-K1, luminescence, beta-arrestin, uHTS | C-C chemokine receptor type 6 (Homo sapiens), P51684 | CHO-K1 CCR6 PathHunter beta-arrestin, CCL20-stimulated | inhibition, % at 20 µM | 0.49% of 340,000 active | AID 493098, 2011;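 active = compounds whose inhibition of the agonist-driven luminescence signal at 20 µM reaches about 50%, limit read from the data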;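 note: cells stimulated with CCL20 at 14 nM final; plate controls were DMSO with CCL20 for no effect and DMSO without agonist for full effect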
# APJ antag conf = APJ antagonists blocking beta-arrestin recruitment, confirmation, cell-based, luminescence, single concentration, uHTS hits. shares compounds with APJ antag. antagonist mode. inhibition, % at 20 µM. 66% of 950 active. AID 2766, 2010; in the data active = inhibition above about 50%
# An asterisk follows results filed as active; . = no result shown.
SMILES,APJ agonist,EBI2 block,CXCR6 block,HTR2A ag,APJ antag,CCR6 antagonist,APJ antag conf
Cc1ccc(NC(=S)NNC(=O)c2ccc(N3CCOCC3)c([N+](=O)[O-])c2)cc1Cl,-7,3,35,-1,42*,31,63*
COc1cc2ccccc2cc1C(=O)NC(=S)Nc1cccc(C(=O)O)c1C,-2,-4,13,3,14,3,.
COc1ccc(NC(=O)Nc2cccc3c2O[C@@H](CN(C)CC2CCCCC2)[C@@H](C)CN([C@H](C)CO)C3=O)cc1,-4,-15,1,1,62*,-1,62*
Cc1cc(NCc2ccccn2)n2c(nc3ccccc32)c1C#N,.,-8,-15,-3,.,-7,.
COC(=O)c1ccccc1N(C)S(=O)(=O)c1cc2c3c(c1)CCC(=O)N3CCC2,9,-3,2,-5,16,10,.
COc1ccc(C(=O)NC(=S)Nc2cccc(Cl)c2N2CCOCC2)cc1[N+](=O)[O-],-10,42*,27,-3,81*,33,55*
CCn1c(SCC(=O)NCC2CCCO2)nc2c([nH]c3ccccc32)c1=O (centres undefined),-7,-16,0,-2,-17,7,.
CC[N+](CC)(CC=C(C)C)CC(=O)OC,-3,0,0,-1,3,8,.
CC(C)(C)C(=O)NC(=S)NNC(=O)c1ccc(-c2ccccc2)cc1,-9,18,84*,-34,66*,102*,112*
COc1ccc(C(=O)N2C(=O)c3ccc(N)cc3C2=O)cc1,-2,3,5,5,27,7,.
Cc1ccc(NS(=O)(=O)c2cc([N+](=O)[O-])ccc2N/N=C/c2sc(N3CCOCC3)nc2-c2ccccc2)c(C)c1,-9,5,49*,4,68*,60*,119*
O=C(Nc1ccc2ccccc2n1)c1ccccc1Cl,-2,2,-11,-6,-1,2,.
CCS(=O)(=O)N1CCC(C(=O)NCc2ccc3c(c2)OCO3)CC1,-1,-5,-2,-2,-9,0,.
COCCCn1c(=O)/c(=C\c2ccccc2OC(C)C)s/c1=C(/C#N)C(=O)Nc1ccc(C(=O)O)cc1,-1,-22,-4,1,2,24,.
Cc1ccc(NC(=O)CCNS(=O)(=O)c2ccc3c(c2)CCC(=O)N3)c(Br)c1,-2,0,-1,-4,41*,4,-8
Cc1cc(C(=O)NCC(=O)OCC(=O)NCC2CCCO2)ccc1[N+](=O)[O-] (centres undefined),-5,-10,7,9,4,11,.
CCOC(=O)[C@H]1[C@H]2COc3cc(OC)ccc3[C@@H]2N2C(=O)[C@@H](CO)NC(=O)[C@@]12C,-9,.,.,.,51*,.,88*
CC1CCc2c(sc(NC(=O)/C=C/c3cccs3)c2C(=O)O)C1 (centres undefined),1,16,5,-6,9,7,.
N#CC(c1cccc(Cl)c1)c1ccc2c(C(F)(F)F)cc(C(F)(F)F)nc2n1 (centres undefined),-10,-35,35,-2,46*,50,76*
O=C(NN1C(=O)/C(=C/c2ccc(O)c([N+](=O)[O-])c2)SC1=S)c1ccccc1Cl,-10,15,39*,3,47*,54*,69*
CN1C(=O)/C(=C/c2cc(N=Nc3ccccc3)ccc2O)SC1=S,-15,47*,51*,-4,60*,74*,105*
O=C(CNc1ccc(F)cc1)c1ccccc1,-15,27,53*,-1,76*,80*,111*
COc1ccc(Br)cc1CN1CCN(C(=O)c2ccco2)CC1,-5,-5,1,-2,7,4,.
CCCN(CCC)C(=S)NC(=O)c1ccc(-c2ccccc2)cc1,-8,21,23,-11,45*,37,7
COc1cc(/C=C2/C(=O)NN(c3ccc(Cl)cc3)C2=O)cc(OC)c1O,-8,8,34,1,41*,42,46
SMILES,APJ agonist,EBI2 block,CXCR6 block,HTR2A ag,APJ antag,CCR6 antagonist,APJ antag conf
Cc1ccc(CONS(=O)(=O)c2cc(C)ccc2C)cc1,-3,-19,-2,1,10,5,.
COCC(=O)N1CCC(c2nc3ccccc3[nH]2)CC1,.,-8,3,-5,.,.,.
[O-]/C(=C(\C(=S)Nc1ccccc1F)[n+]1ccccc1)c1ccc(OC(F)F)cc1,-9,-8,-2,-6,48*,19,22
COc1ccc(N2CCN(Cc3cc(=O)oc4cc(C)c(Cl)cc34)CC2)cc1,5,8,9,8,1,-10,.
O=C(COC(=O)c1ccc(Br)o1)c1ccc(S(=O)(=O)N2CCCCC2)cc1,-12,30,44*,-3,68*,64*,90*
O=C(c1cccs1)N(Cc1ccc(Cl)cc1)C1CCS(=O)(=O)C1 (centres undefined),1,2,-1,-1,8,9,.
CCOc1cc2[nH]c(=S)n(CCCCC(=O)NCc3ccco3)c(=O)c2cc1OCC,-5,4,-2,8,-12,-1,.
O=C(COC(=O)c1ccco1)c1ccc(S(=O)(=O)N2CCCCC2)cc1,-28,4,30,-3,57*,48,65*
COc1cc(/C=C2/C(=O)N(c3ccc(C(=O)O)cc3)N=C2C)cc(OC)c1O,-8,1,40*,1,59*,69*,95*
COc1ccc(N(C(=O)CNC(=O)c2ccco2)C(C(=O)NC2CCCCC2)c2cccnc2)cc1 (centres undefined),-2,-2,4,1,-4,7,.
O=C(COc1ccccc1)OCC(=O)c1ccc(S(=O)(=O)N2CCCCC2)cc1,-7,14,42*,-6,85*,68*,116*
CCn1c(-c2ccccc2)ccc(C#N)c1=O,-1,4,0,-2,50*,5,47
O=C(NC1CCCCCC1)c1ccc([N+](=O)[O-])s1,10,-22,-1,-9,-66,-8,.
Cc1c(NS(=O)(=O)c2ccc(Cl)c(C(=O)OCC(=O)NCc3ccco3)c2)c(=O)n(-c2ccccc2)n1C,0,-5,-2,-1,49*,-3,4
COc1ccccc1CNC(=O)COC(=O)CSc1ccc(F)cc1,-1,-8,-2,-1,-56,5,.
O=C(c1ccccc1)c1cccn1CC(=O)N1CCc2ccccc2C1,-6,12,48*,-9,50*,51*,94*
Cc1ccc(NC(=O)CC(=O)Nc2ccc(C)cc2C)c(C)c1,-1,-17,-29,1,12,9,.
